# Reference: ChEMBL document CHEMBL4049460, “Trisubstituted Imidazoles with a Rigidized Hinge Binding Motif Act As Single Digit nM Inhibitors of Clinically Relevant EGFR L858R/T790M and L858R/T790M/C797S Mutants: An Example of Target Hopping” (J Med Chem, 2017)
# The source made the active and inactive calls. The rule behind the calls is not given here.
# Key:
# [1] = target: T1, Epidermal growth factor receptor (Homo sapiens, UniProt P00533, L858R/T790M); experiment: Inhibition of recombinant human GST-tagged EGFR L858R/T790M double mutant cytoplasmic domain expressed in baculovirus expression system preincubated for 20 mins followed by addition of [33P]-ATP measured after 2 hrs by filter-binding method
# [2] = target: Epidermal growth factor receptor (Homo sapiens, UniProt P00533, T790M/C797S/L858R); experiment: Inhibition of recombinant human N-terminally GST-tagged EGFR L858R/T790M/C797S triple mutant expressed in baculovirus in Sf9 insect cells preincubated for 20 mins followed by addition of [33P]-ATP measured after 2 hrs by filter-binding method
# [3] = Drug metabolism in human liver microsomes assessed as parent compound remaining at 100 uM after 4 hrs in presence of NADPH regenerating system by LC-MS analysis; type: ADME, microsome; settings: read-out: Stability
# Homo sapiens [4] = species: Homo sapiens; experiment: Selectivity ratio of IC50 for EGFR L858R/T790M double mutant (unknown origin) to IC50 for wild-type EGFR (unknown origin)
# [5] = target: T2, Epidermal growth factor receptor (Homo sapiens, UniProt P00533); experiment: Binding affinity to wild-type human EGFR (669 to 1011 residues) expressed in bacterial system incubated for 1 hr; type: ADME
# Outline: (§1)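 Competition binding of inhibitor against an immobilized active-site-directed ligand; Kd read out. Compound and kinase combined and equilibrated for 1 h without dilution (study arm C).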
# [6] = target: T2, Epidermal growth factor receptor; experiment: Binding affinity to wild-type human EGFR (669 to 1011 residues) expressed in bacterial system preincubated for 1 hr followed by 30 fold dilution measured after 5 hrs; type: ADME
# Outline: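 Competition binding against an immobilized active-site-directed ligand; Kd read out. Compound and kinase combined and equilibrated 1 h, then diluted 30-fold in reaction buffer and equilibrated a further 5 h (study arm B).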
# [7] = target: Epidermal growth factor receptor (Homo sapiens, UniProt P00533, L858R); experiment: Binding affinity to human EGFR L858R mutant (669 to 1011 residues) expressed in bacterial system preincubated for 1 hr followed by 30 fold dilution measured after 5 hrs
# Outline: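 Competition binding: compound's ability to displace an immobilized, active-site-directed ligand from the kinase, reported as Kd. Compound and kinase were equilibrated 1 h, diluted 30-fold in reaction buffer, then equilibrated a further 5 h before read-out.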
# [8] = target: T1, Epidermal growth factor receptor; experiment: Binding affinity to human EGFR L858R/T790M double mutant (669 to 1011 residues) expressed in mammalian system incubated for 1 hr; outline: as §1
# Homo sapiens [9] = species: Homo sapiens; experiment: (§2) Inhibition of recombinant human N-terminally GST-His6 tagged EGFR 746-750 deletion mutant (M672 to A1210 residues) C-terminal fragment harboring 3C cleavage site expressed in Baculovirus infected Sf9 cells assessed as residual activity at 1 uM in presence of [33-gamma]-ATP after 60 mins by scintillation counting method relative to control
# Homo sapiens [10] = species: Homo sapiens; experiment: as §2, with “del 747-752/P753S” for “746-750 deletion”, “(H672” for “(M672”
# [11] = system: Epidermal growth factor receptor (Homo sapiens), P00533 [L858R,T790M]; experiment: as §2, with “T790M/L858R double” for “746-750 deletion”, “(H672” for “(M672”
# [12] = target: Receptor tyrosine-protein kinase erbB-4 (Homo sapiens) (UniProt Q15303); experiment: as §2, with “ERBB4 (R676” for “EGFR 746-750 deletion mutant (M672”, “V1307” for “A1210”, “thrombin” for “3C”
# [13] = target: Cytoplasmic tyrosine-protein kinase BMX (Homo sapiens) (UniProt P51813); experiment: Inhibition of BMX (unknown origin) assessed as residual activity at 1 uM in presence of [33-gamma]-ATP after 60 mins by scintillation counting method relative to control
# Chain of Cytoplasmic tyrosine-protein kinase BMX (Homo sapiens) (P51813 whole entry, the tested form may be a part): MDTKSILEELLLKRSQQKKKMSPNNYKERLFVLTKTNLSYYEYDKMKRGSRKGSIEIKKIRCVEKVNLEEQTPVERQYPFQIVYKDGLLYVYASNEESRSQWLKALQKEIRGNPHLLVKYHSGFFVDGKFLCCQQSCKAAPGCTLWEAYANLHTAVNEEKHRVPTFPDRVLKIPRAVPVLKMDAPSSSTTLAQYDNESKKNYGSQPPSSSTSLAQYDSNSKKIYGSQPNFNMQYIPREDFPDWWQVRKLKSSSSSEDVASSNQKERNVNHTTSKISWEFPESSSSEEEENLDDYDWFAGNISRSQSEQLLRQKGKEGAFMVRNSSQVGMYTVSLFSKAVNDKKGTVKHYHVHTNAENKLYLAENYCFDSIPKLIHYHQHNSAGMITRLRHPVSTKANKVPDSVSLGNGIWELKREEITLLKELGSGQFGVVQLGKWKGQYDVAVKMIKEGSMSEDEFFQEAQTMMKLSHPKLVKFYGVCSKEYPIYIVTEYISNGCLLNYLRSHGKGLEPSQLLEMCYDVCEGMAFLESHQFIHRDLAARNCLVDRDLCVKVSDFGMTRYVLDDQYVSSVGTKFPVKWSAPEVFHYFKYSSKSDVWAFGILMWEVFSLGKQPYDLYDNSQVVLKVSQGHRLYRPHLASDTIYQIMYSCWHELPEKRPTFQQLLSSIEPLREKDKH
# [14] = target: Mitogen-activated protein kinase 9 (Homo sapiens) (UniProt P45984); experiment: Inhibition of recombinant full-length human JNK2 (M1 to Y424 residues) expressed in Escherichia coli assessed as residual activity at 1 uM in presence of [33-gamma]-ATP after 60 mins by scintillation counting method relative to control
# Chain of Mitogen-activated protein kinase 9 (Homo sapiens) (P45984 whole entry, looked up, the tested form may be a part): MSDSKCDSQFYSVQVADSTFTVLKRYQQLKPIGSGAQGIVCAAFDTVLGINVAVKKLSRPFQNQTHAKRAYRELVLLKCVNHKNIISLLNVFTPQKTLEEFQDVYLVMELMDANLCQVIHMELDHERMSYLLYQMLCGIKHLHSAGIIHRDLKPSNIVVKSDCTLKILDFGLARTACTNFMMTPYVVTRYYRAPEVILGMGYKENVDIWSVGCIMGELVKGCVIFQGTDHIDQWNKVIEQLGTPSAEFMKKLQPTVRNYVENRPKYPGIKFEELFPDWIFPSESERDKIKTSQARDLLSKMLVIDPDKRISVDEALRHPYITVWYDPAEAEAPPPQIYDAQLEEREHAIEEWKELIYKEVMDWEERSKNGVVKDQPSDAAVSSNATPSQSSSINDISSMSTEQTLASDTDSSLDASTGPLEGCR
# [15] = target: Mitogen-activated protein kinase 10 (Homo sapiens) (UniProt P53779); experiment: Inhibition of recombinant full-length human JNK3 (M1 to R426 residues) expressed in Escherichia coli assessed as residual activity at 1 uM in presence of [33-gamma]-ATP after 60 mins by scintillation counting method relative to control
# Chain of Mitogen-activated protein kinase 10 (Homo sapiens) (P53779 whole entry, the tested form may be a part): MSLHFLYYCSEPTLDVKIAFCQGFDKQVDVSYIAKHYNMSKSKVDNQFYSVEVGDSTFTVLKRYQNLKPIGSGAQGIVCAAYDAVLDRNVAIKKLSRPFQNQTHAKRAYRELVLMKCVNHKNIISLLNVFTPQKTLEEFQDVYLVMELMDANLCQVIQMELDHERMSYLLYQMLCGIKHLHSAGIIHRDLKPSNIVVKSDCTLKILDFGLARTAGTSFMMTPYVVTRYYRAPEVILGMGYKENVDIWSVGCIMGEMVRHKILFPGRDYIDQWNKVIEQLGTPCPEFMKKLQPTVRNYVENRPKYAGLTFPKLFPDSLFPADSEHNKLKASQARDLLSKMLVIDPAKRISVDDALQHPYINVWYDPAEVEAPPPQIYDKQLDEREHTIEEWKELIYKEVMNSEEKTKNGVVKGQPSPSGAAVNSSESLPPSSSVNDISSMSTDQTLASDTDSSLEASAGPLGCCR
# [16] = target: Mitogen-activated protein kinase kinase kinase kinase 4 (Homo sapiens) (UniProt O95819); experiment: Inhibition of recombinant human N-terminally GST-His6 tagged MAP4K4 (A7 to W1320 residues) harboring 3C-cleavage site expressed in Baculovirus infected Sf9 cells assessed as residual activity at 1 uM in presence of [33-gamma]-ATP after 60 mins by scintillation counting method relative to control
# [17] = target: Mitogen-activated protein kinase kinase kinase kinase 5 (Homo sapiens) (UniProt Q9Y4K4); experiment: Inhibition of MAP4K5 (unknown origin) assessed as residual activity at 1 uM in presence of [33-gamma]-ATP after 60 mins by scintillation counting method relative to control
# Chain of Mitogen-activated protein kinase kinase kinase kinase 5 (Homo sapiens) (Q9Y4K4 whole entry, looked up, the tested form may be a part): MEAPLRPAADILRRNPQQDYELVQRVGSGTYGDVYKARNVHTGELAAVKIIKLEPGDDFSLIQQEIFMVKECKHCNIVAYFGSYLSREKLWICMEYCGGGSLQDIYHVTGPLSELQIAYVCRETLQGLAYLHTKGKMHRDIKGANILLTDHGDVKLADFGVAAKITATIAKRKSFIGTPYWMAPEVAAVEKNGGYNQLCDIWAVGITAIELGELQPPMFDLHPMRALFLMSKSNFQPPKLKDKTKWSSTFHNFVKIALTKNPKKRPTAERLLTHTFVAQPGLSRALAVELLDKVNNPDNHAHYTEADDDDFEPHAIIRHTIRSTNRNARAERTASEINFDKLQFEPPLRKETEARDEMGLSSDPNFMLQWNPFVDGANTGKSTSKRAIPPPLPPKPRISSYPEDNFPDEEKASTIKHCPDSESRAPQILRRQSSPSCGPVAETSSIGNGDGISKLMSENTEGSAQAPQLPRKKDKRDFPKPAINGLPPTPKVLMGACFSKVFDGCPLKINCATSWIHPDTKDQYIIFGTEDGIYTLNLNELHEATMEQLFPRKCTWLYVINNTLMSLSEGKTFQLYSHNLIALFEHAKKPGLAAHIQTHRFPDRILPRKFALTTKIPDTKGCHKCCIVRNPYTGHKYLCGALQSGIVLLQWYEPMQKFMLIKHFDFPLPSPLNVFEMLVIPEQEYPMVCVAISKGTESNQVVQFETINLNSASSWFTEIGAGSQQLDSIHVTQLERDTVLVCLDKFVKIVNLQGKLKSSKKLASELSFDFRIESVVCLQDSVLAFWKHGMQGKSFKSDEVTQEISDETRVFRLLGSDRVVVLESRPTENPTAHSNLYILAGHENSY
# [18] = target: MAP kinase-activated protein kinase 2 (Homo sapiens) (UniProt P49137); experiment: Inhibition of recombinant full-length human MAPKAPK2 (M1 to L370 residues) expressed in Baculovirus infected Sf9 cells assessed as residual activity at 1 uM in presence of [33-gamma]-ATP after 60 mins by scintillation counting method relative to control
# Chain of MAP kinase-activated protein kinase 2 (Homo sapiens) (P49137 whole entry, looked up, the tested form may be a part): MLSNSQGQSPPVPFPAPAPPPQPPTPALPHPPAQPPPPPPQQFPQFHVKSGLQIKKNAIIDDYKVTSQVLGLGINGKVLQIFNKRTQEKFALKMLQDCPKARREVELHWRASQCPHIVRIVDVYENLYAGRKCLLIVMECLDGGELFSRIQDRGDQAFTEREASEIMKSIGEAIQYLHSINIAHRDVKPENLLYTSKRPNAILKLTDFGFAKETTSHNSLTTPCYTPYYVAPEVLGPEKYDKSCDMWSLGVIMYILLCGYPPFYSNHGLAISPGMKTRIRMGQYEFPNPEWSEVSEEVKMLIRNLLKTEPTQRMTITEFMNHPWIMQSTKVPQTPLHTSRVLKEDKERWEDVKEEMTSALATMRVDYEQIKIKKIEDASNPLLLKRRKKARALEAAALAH
# [19] = target: Misshapen-like kinase 1 (Homo sapiens) (UniProt Q8N4C8); experiment: Inhibition of recombinant human N-terminally GST-HIS6 tagged MINK1 (M1 to E320 residues) harboring 3C-cleavage site expressed in Baculovirus infected Sf9 cells assessed as residual activity at 1 uM in presence of [33-gamma]-ATP after 60 mins by scintillation counting method relative to control
# Chain of Misshapen-like kinase 1 (Homo sapiens) (Q8N4C8 whole entry, looked up, the tested form may be a part): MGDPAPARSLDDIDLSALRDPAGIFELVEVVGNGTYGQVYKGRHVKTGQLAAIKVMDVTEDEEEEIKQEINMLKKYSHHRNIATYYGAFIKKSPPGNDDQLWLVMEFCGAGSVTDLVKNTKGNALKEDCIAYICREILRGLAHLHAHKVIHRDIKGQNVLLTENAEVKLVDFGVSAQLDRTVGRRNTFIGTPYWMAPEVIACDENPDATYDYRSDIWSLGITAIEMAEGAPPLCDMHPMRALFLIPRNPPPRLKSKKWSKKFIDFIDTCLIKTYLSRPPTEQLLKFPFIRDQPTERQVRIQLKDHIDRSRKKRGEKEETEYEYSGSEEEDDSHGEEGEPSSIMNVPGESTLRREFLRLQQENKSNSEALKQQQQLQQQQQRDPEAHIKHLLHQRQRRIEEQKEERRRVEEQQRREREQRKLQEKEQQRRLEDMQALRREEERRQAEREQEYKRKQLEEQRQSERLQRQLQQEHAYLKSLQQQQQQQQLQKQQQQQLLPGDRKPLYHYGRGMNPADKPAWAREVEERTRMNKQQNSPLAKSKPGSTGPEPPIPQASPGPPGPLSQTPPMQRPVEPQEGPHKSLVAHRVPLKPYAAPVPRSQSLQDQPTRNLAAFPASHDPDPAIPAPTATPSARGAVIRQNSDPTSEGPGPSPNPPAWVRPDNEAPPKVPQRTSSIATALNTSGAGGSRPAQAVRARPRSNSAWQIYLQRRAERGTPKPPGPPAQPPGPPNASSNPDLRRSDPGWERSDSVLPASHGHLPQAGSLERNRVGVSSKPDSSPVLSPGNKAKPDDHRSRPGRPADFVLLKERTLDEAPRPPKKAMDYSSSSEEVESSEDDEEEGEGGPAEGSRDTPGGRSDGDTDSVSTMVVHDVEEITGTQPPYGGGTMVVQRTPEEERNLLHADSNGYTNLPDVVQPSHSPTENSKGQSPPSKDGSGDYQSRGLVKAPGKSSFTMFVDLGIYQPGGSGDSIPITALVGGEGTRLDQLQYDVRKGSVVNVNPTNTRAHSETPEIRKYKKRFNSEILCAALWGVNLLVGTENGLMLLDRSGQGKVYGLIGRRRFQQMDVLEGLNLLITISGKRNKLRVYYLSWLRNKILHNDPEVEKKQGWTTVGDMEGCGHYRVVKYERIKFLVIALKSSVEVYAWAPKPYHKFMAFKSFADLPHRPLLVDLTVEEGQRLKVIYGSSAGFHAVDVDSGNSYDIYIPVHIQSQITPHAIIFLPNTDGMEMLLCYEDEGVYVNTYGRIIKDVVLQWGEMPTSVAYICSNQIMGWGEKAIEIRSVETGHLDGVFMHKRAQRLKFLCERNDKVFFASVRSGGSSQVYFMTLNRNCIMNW
# [20] = target: Mitogen-activated protein kinase 14 (Homo sapiens, UniProt Q16539); experiment: Inhibition of recombinant full-length human p38alpha MAPK (M1 to S360 residues) expressed in Escherichia coli at 1 uM in presence of [33-gamma]-ATP after 60 mins by scintillation counting method
# Chain of Mitogen-activated protein kinase 14 (Q16539 whole entry, the tested form may be a part): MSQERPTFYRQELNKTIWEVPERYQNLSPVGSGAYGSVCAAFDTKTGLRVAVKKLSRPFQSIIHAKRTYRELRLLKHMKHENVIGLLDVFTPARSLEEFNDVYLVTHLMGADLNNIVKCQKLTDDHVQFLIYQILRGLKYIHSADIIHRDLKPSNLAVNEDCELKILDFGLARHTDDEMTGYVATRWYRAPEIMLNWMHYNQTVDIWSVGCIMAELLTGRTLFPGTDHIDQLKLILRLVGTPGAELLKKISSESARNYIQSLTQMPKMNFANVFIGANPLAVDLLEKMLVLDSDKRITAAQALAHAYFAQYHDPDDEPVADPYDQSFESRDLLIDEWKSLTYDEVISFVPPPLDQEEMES
# [21] = target: T2, Epidermal growth factor receptor; experiment: Ratio of Kd for wild-type human EGFR (669 to 1011 residues) after 1 hr to Kd for wild-type human EGFR (669 to 1011 residues) after 6 hrs; type: ADME
# Outline: (§3)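 Kd from competition with an immobilized active-site-directed ligand […]. Ratio compares 1 h compound–kinase equilibration against an arm with 6 h overall equilibration.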
# [22] = system: Epidermal growth factor receptor (Homo sapiens), P00533 [L858R,T790M]; experiment: Ratio of Kd for human EGFR L858R/T790M double mutant (669 to 1011 residues) after 1 hr to Kd for EGFR L858R/T790M double mutant (669 to 1011 residues) after 6 hrs; outline: as §3
# [23] = system: Epidermal growth factor receptor (Homo sapiens), P00533 [L858R]; experiment: Ratio of Kd for human EGFR L858R mutant (669 to 1011 residues) after 1 hr to Kd for human EGFR L858R mutant (669 to 1011 residues) after 6 hrs; outline: as §3
compound,measurement,setting,value
C=CC(=O)Nc1cccc(-c2c[nH]c3nccc(-c4[nH]c(CCCO)nc4-c4ccc(F)cc4)c23)c1,IC50,[1],1.52 nM
same,IC50,[2],Not Active
same,"remaining at 4 h, 100 µM",[3],87%
same,Ratio IC50,Homo sapiens [4],> 40
same,Kd,[5],2 nM
same,Kd,[6],3.4 nM
same,Kd,[7],1.8 nM
same,Kd,[8],13 nM
same,Activity,Homo sapiens [9],3%
same,Activity,Homo sapiens [10],4%
same,Activity,[11],21%
same,Activity,[12],4%
same,Activity,[13],17%
same,Activity,[14],37%
same,Activity,[15],34%
same,Activity,[16],1%
same,Activity,[17],2%
same,Activity,[18],48%
same,Activity,[19],5%
same,inhibition,[20],Active
same,Ratio,[21],3 to 5
same,Ratio,[22],3 to 5
same,Ratio,[23],3 to 5
